Test results published in ChEMBL document CHEMBL1671778, “Synthesis and serotonin transporter activity of 1,3-bis(aryl)-2-nitro-1-propenes as a new class of anticancer agents” (Bioorg Med Chem, 2011).
pEC50, pIC50: −log10 of the molar value. Calls of active or inactive are those of the source. The rule behind the calls is not given here.

Key:
SH-SY5Y [1] = assay: Antiproliferative activity against human SH-SY5Y cells after 24 hrs Alamar blue assay; type: functional, cell-based
Summary of the method: (§1)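 Alamar Blue viability: 1-5x10^4 cells/well treated 24 h, then Alamar Blue (pre-warmed) 4-6 h at 37 °C in the dark. Fluorescence read at 590 nm (excitation 544 nm), background of medium plus dye subtracted, untreated cells = 100% viability. Miconazole 10 µM as cell-death control. Range 1 µM-1 mM, triplicate on two independent days. pEC50 from non-linear sigmoidal regression.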

DG-75 [2] = assay: Antiproliferative activity against human DG75 cells after 24 hrs Alamar blue assay; type: functional, cell-based; conditions: DG-75, 24 h; summary of the method: as §1
[3] = Antiproliferative activity against human chemosensitive MUTU-I cells after 24 hrs Alamar blue assay; type: functional, cell-based; summary of the method: as §1
[4] = biological target: T1, Sodium-dependent serotonin transporter (Homo sapiens, UniProt P31645); conditions: HEK293, at 100 µM
Target sequence in this assay (P31645 whole entry, looked up): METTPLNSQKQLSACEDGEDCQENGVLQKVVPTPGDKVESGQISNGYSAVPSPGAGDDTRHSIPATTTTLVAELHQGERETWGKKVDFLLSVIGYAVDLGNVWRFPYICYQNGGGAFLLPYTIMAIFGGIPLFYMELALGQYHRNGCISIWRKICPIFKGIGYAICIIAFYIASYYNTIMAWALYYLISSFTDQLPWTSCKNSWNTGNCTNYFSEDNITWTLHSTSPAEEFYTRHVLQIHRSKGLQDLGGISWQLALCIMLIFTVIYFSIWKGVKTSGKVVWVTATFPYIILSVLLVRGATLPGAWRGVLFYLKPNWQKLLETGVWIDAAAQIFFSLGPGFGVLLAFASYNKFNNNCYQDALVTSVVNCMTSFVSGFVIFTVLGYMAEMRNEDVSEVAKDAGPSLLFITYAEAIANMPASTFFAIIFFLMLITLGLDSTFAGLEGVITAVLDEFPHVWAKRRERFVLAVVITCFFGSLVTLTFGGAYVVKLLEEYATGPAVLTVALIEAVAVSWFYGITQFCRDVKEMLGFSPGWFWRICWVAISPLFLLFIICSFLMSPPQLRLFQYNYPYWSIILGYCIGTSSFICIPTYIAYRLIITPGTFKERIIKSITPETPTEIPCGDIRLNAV

HEK293 [5] = assay: Cytotoxicity against human HEK293 cells assessed as decrease in cell viability after 48 hrs neutral red dye assay; type: functional, cell-based; conditions: HEK293, 48 h
Summary of the method: (§2)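 5x10^4 cells/well grown to sub-confluence (24-36 h), then exposed to compound 48 h. Neutral red dye 3+1 h, solubilised in 50% ethanol/1% acetic acid, absorbance 540 nm (690 nm background). Viability as percent of vehicle-treated cells; pEC50 by non-linear sigmoidal regression over 4 concentrations, triplicate on two independent days. Controls 30 mM sodium azide, 2% Triton-X. HEK293-hSERT cells kept in Geneticin, used up to 30 passages.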

DG-75 [6] = assay: Cytotoxicity against human chemoresistant DG75 cells expressing SERT assessed as decrease in cell viability 10 or 50 uM after 72 hrs Alamar blue assay; type: functional, cell-based; conditions: DG-75, 72 h
Summary of the method: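 1-5x10^4 cells/200 µl given 10 or 50 µM for 24 h (MUTU-I, MDA-MB231, PBMC) or […]. Alamar Blue at 37 °C in the dark 4-6 h, then fluorescence read with 544/590 nm. Media-only background subtracted; untreated cells set as 100% viability. Mean of six points (triplicate, two independent days). PBMCs from a healthy donor, isolated by ficoll density separation.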

[7] = biological target: T1, Sodium-dependent serotonin transporter; conditions: HEK293, at 1 µM
Target sequence in this assay (P31645 whole entry, looked up): as above

HEK293 [8] = assay: Cytotoxicity against human HEK293 cells expressing human SERT assessed as decrease in cell viability after 48 hrs neutral red dye assay; type: functional, cell-based; conditions: HEK293, 48 h; summary of the method: as §2
SH-SY5Y [9] = assay: Cytotoxicity against human SH-SY5Y cells expressing human SERT assessed as decrease in cell viability after 48 hrs neutral red dye assay; type: functional, cell-based
[10] = biological target: T1, Sodium-dependent serotonin transporter; assay: Inhibition of [3H]-serotonin reuptake at human SERT expressed in HEK293 cells after 15 to 20 mins by fluorescence neurotransmitter transporter assay; type: cell-based
Target sequence in this assay (P31645 whole entry): as the sequence (P31645 whole entry, looked up) above

MUTU-I [11] = assay: Induction of apoptosis in human chemosensitive MUTU-I cells assessed as chromatin condensation and membrane bledding at 10 uM after 4 hrs; type: functional, cell-based
Summary of the method: (§3)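 Cells at 3x10^5 cells/mL exposed for 4 h or 8 h. 150 µl aliquots were cytocentrifuged onto slides (500 ×g, 2 min), air-dried, methanol-fixed, and stained with eosin Y and methylene blue. Morphology was examined by light microscopy at 60x.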

MUTU-I [12] = assay: Induction of apoptosis in human chemosensitive MUTU-I cells assessed as caspase 3/7 activation at 10 uM after 5 hrs; type: functional, cell-based
Summary of the method: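 Caspase 3/7 activity by homogeneous fluorogenic kit: 0.5x10^5 cells exposed to compound (10 µM) for 5 h, then 100 µl Z-DEVD-R110 substrate added. After 2 h, cleaved substrate measured at 521 nm (excitation 499 nm).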

MUTU-I [13] = assay: Induction of apoptosis in human chemosensitive MUTU-I cells assessed as induction of PARP cleavage at 10 uM after 4 hrs; type: functional, cell-based
Summary of the method: (§4)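 PARP cleavage by Western blot: 5x10^6 cells pelleted (500 ×g, 5 min), washed, and lysed in Laemmli buffer with protease inhibitors. Lysates run on 8% SDS-PAGE, transferred to PVDF, and probed with anti-PARP detecting full-length 113 kDa and cleaved 85 kDa forms. HRP secondary antibody, chemiluminescence detection.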

[14] = biological target: T2, Tyrosine-protein phosphatase non-receptor type 1 (Homo sapiens) (UniProt P18031); assay: Inhibition of human recombinant PTP1B in chemosensitive MUTU-I cells after 30 mins; type: cell-based
T2 sequence (whole entry): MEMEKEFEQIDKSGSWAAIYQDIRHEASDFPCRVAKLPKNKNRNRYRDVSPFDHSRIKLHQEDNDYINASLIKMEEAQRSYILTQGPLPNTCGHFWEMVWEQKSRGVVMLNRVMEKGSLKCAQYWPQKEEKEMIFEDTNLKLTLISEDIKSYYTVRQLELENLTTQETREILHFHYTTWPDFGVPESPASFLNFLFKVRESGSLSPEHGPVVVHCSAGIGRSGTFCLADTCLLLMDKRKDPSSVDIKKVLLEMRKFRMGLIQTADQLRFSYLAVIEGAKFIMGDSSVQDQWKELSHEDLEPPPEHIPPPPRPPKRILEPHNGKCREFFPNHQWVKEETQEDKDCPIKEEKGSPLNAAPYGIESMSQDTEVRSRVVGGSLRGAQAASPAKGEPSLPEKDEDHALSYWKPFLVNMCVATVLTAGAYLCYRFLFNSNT
Summary of the method: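 Recombinant PTP1B expressed in E. coli, incubated with compound and a phosphopeptide substrate for 30 min at 30 °C. Released phosphate detected by malachite green at 620 nm and quantified against a phosphate standard curve. Suramin as positive control.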

MUTU-I [15] = assay: Induction of apoptosis in human chemosensitive MUTU-I cells assessed as chromatin condensation and membrane bledding at 10 uM after 8 hrs; type: functional, cell-based; summary of the method: as §3
MUTU-I [16] = assay: Induction of apoptosis in human chemosensitive MUTU-I cells assessed as caspase 3/7 activation at 10 uM after 4 hrs; type: functional, cell-based
MUTU-I [17] = assay: Induction of apoptosis in human chemosensitive MUTU-I cells assessed as induction of PARP cleavage at 10 uM after 8 hrs; type: functional, cell-based; summary of the method: as §4
Tubulin (Homo sapiens) = Tubulin (Homo sapiens) (UniProt P68371+Q9H4B7+P0DPH7+P68366+Q13509+Q71U36+P04350+Q3ZCM7+P07437+P68363+Q9BQE3+Q6PEY2+Q13885+Q9BVA1+Q9BUF5); assay: Inhibition of tubulin polymerisation in human chemosensitive MUTU-I cells after 30 mins; type: cell-based
MUTU-I [18] = assay: Induction of apoptosis in human chemosensitive MUTU-I cells assessed as accumulation at G2/M phase after 2 to 8 hrs by propidium iodide FACS analysis relative to taxol; type: functional, cell-based
Summary of the method: (§5)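 750,000 MUTU-I cells per sample treated for the stated time, then harvested (300 ×g, 5 min), washed in ice-cold PBS and fixed overnight at 4 °C in 70% ethanol. Stained with RNase A and propidium iodide, 30 min at 37 °C in the dark. Flow cytometry counted 10,000 gated cells for cell-cycle phases. Taxol 10 µM as positive control.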

[19] = Induction of apoptosis in human chemosensitive MUTU-I cells assessed as accumulation at pre-G1 phase at 10 uM by propidium iodide FACS analysis; type: functional; summary of the method: as §5

Structure (SMILES) | pEC50 (SH-SY5Y [1]) | pEC50 (DG-75 [2]) | pEC50 [3] | inhibition [4] [%] | pEC50 (HEK293 [5]) | pEC50 (DG-75 [6]) | inhibition [7] [%] | pEC50 (HEK293 [8]) | pEC50 (SH-SY5Y [9]) | other results
OC(Cc1ccc2c(c1)OCO2)Cc1ccc2c(c1)OCO2 | 3.80 | 3.90 | 4.40 |  |  |  |  |  |  | 
O=CNC(Cc1ccc2c(c1)OCO2)Cc1ccc2c(c1)OCO2 | 3.65 | 3.80 | 4.20 | 55 | < 2.00 | 4.80 | 18 | 2.80 | < 2.00 | 
COc1ccc(CC(N)Cc2ccc(OC)cc2)cc1 | 4.70 | 3.40 | 3.10 | 65 | 4.50 | 4.70 | 11 | 4.60 | 4.70 | 
CSc1ccc(C/C(=C/c2ccc(Cl)cc2)[N+](=O)[O-])cc1 | 4.70 | 5.10 | 5.50 |  |  |  |  |  |  | 
O=C(Cc1ccc2c(c1)OCO2)Cc1ccc2c(c1)OCO2 | 3.60 | 3.80 | 4.00 |  | 2.90 | 2.50 |  | 2.30 | < 2.00 | 
CC(N)Cc1ccc2c(c1)OCO2 (stereo not drawn) [TENAMFETAMINE] |  |  |  |  | 3.50 | 2.70 |  | 3.20 | < 2.00 | pIC50 [10]: 6.05
CSc1ccc(/C=C(/Cc2ccc(SC)cc2)[N+](=O)[O-])cc1 | 4.70 | 4.40 | 5.50 | 18 |  |  | 25 |  |  | Activity (MUTU-I [11]): Active; Activity (MUTU-I [12]): Active; Activity (MUTU-I [13]): Active; inhibition [14]: inactive; Activity (MUTU-I [15]): Active; Activity (MUTU-I [16]): Active; Activity (MUTU-I [17]): Active; inhibition (Tubulin (Homo sapiens)): inactive; Activity (MUTU-I [18]): Active; Activity [19]: 50%
COc1ccc(/C=C(/Cc2ccc(OC)cc2)[N+](=O)[O-])cc1 | 4.90 | 4.90 | 5.60 | 10 |  |  | 25 |  |  | Activity (MUTU-I [11]): Active; Activity (MUTU-I [12]): Active; Activity (MUTU-I [13]): Active; inhibition [14]: inactive; Activity (MUTU-I [15]): Active; Activity (MUTU-I [16]): Active; Activity (MUTU-I [17]): Active; inhibition (Tubulin (Homo sapiens)): inactive; Activity (MUTU-I [18]): Active; Activity [19]: 32%
CN(C)CCCC1(c2ccc(F)cc2)OCc2cc(C#N)ccc21 (stereo not drawn) [CITALOPRAM] |  |  |  |  | 4.80 | 4.90 |  |  | 4.60 | 
O=[N+]([O-])/C(=C\c1ccc(Cl)cc1)Cc1ccc(Cl)cc1Cl | 4.60 | 5.50 | 5.50 |  |  |  |  |  |  | 
CCNC(Cc1ccc(SC)cc1)Cc1ccc(SC)cc1 |  |  |  | 92 | 2.90 | 4.90 | 31 | 4.60 | 4.80 | pIC50 [10]: 5.66
ON=C(Cc1ccc2c(c1)OCO2)Cc1ccc2c(c1)OCO2 | 4.20 | 4.30 | 4.60 |  |  |  |  |  |  | 
COc1ccc(CC(Cc2ccc(OC)cc2)NC=O)cc1 | 3.50 | 3.70 | 3.70 | 18 | 4.50 | 2.80 | 8 | 2.40 | < 2.00 | 
CNC(C)Cc1ccc2c(c1)OCO2 (stereo not drawn) [MIDOMAFETAMINE] |  |  |  |  | 3.60 | 4.50 |  | 3.30 | < 2.00 | pIC50 [10]: 5.96
CSc1ccc(CC(C)N)cc1 (stereo not drawn) [4-METHYLTHIOAMPHETAMINE] |  |  |  |  | 4.70 | 3.50 |  | 4.60 | 3.20 | pIC50 [10]: 6.70
NC(Cc1ccc2c(c1)OCO2)Cc1ccc2c(c1)OCO2 | 4.50 | 3.60 | 4.30 | 77 | 4.60 | 4.80 | 44 | 4.50 | 4.50 | pIC50 [10]: 5.80
CSc1ccc(CC(Cc2ccc(SC)cc2)NC(C)=O)cc1 | 1.80 | 3.40 | 3.80 | 28 |  | 2.40 | 0 | 4.40 | 2.40 | 
CC(=O)NC(Cc1ccc2c(c1)OCO2)Cc1ccc2c(c1)OCO2 |  |  |  |  | 2.40 | 2.90 |  | < 2.00 | < 2.00 | 
